RAM network inh: blocks the yeast RAM network; S. cerevisiae dse1pr::URA3 reporter, 5-FOA growth OD615, 2 d; analog-sensitive cbk1-as2 kinase mutant strain; inhibition, % at 50 µM; 190,000 compounds, 1.8% hits; AID 868;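 active = inhibition above a set limit, 3 SD over mean compound inhibition, cut at about 8.4% in these data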;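 also: inhibition rescues growth on 5-FOA so higher OD means more RAM inhibition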
Yeast growth inh: yeast BB579 growth reduction in restrictive medium; AID 804; S. cerevisiae BB579 growth, OD615, 48 h; inhibition, % at 10 µM; 140,000 compounds, 0.51% hits;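 active = inhibition above a set limit, 3 SD over the mean compound inhibition, cut at about 44% in these data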
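Assay system – yeast BB579 (DeaD) · Dosing – single compound dose of 10 µM, 0.25% DMSO final · Detection – OD615 turbidity measurement · Buffer or medium – CSMM-D restrictive synthetic medium containing dextrose (glucose) · Benchmarks – positive control amphotericin B 10 µg/mL · Incubation – 48 h exposure, 30 °C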
TNAP inh hiacc: TNAP (human) inhibition, high acceptor. purified TNAP, CDP-star luminescence, 1 M DEA. inhibition, % at 20 µM. P05186. AID 1135. 200,000 compounds, 0.03% hits;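 active = over 50% inhibition of tissue-nonspecific alkaline phosphatase at 20 µM in the single-dose screen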
Target sequence (P05186 whole entry, looked up): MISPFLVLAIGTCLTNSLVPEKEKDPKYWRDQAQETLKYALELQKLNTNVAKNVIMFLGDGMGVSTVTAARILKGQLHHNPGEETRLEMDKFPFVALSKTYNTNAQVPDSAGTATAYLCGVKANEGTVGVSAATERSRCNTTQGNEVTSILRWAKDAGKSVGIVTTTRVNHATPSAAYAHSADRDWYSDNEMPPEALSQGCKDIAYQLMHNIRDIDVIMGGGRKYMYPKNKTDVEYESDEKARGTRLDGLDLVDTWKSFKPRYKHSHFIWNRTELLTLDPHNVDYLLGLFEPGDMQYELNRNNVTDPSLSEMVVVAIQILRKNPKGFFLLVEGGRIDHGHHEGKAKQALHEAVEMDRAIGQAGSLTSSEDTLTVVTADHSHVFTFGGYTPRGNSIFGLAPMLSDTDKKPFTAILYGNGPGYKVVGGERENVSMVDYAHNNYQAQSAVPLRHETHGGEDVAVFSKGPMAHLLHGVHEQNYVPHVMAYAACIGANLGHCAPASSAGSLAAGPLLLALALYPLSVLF
TNAP inh no acc: TNAP (human) inhibition, acceptor-free conditions; inhibition, % at 20 µM; purified TNAP, CDP-star luminescence, 30 min; 200,000 compounds, 0.26% hits; AID 1012;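 active = tissue-nonspecific alkaline phosphatase inhibition above about 50% at 20 µM in the single-dose screen, limit read from the data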
Yeast lifespan up: yeast lifespan extension. S. cerevisiae growth with nicotinamide, OD615; deaD strain in restrictive glucose medium. inhibition of the nicotinamide effect, % at 10 µM. 130,000 compounds, 0.68% hits. AID 775;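 active = inhibition above a set limit, placed 3 SD over the median of all compounds, cut at about 26% in these data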
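Assay system: engineered S. cerevisiae DeaD replicative-lifespan strain, galactose-grown log-phase cells; Buffer or medium: CSMM-D glucose medium, restrictive; Probe or stimulus: nicotinamide 1.5 mM; Compound: single dose 10 µM compound, 0.25% DMSO; Schedule: 4 h preincubation then 48 h treatment at 30 °C; Technique: OD615 measurement.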
TNAP act hi DEA: TNAP (human) activation, high acceptor | purified TNAP, CDP-star luminescence, 1 M DEA, 30 min; active compounds read high; 0 = EDTA background, 1 = DMSO-only activity | 200,000 tested, under 10 active | P05186 | activation factor at 20 µM;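 active = activation factor at least 2 at 20 µM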
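Assay system: human TNAP; Input: enzyme diluted 1/800 final; Reagent: CDP-star luminogenic substrate at 100 µM final; Timing: 30 min, room temperature; Signal: luminescence; Evaluation: TNAP activation factor scaled between EDTA and DMSO control wells.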
Each line names hits and unclear results; the compound was inactive in the other large screens. The list is not random: actives were taken first. Their share in the collection is about 2.8%.

CCOc1cc(N2CCOCC2)c(OCC)cc1NC(=S)NCCCOC	none (no result: Yeast growth inh, Yeast lifespan up)
COCCCNC(=O)c1ccccc1SC	none
C=CCn1c(=O)c(C(=O)Nc2cccnc2)c(O)c2ccccc21	none (no result: Yeast lifespan up)
O=C(NCCO)/C(=C\c1ccc([N+](=O)[O-])o1)NC(=O)c1ccccc1	none (no result: Yeast growth inh, Yeast lifespan up)
CCOc1ccc(-c2n[nH]c(C(=O)NN)c2C)cc1	TNAP inh no acc 82
Cc1ccc(C(=O)CC(=O)c2cc(Cl)ccc2O)cc1	RAM network inh 10
CCOC(=O)C(C)(C)N(Cc1cccc(C)c1)S(=O)(=O)c1ccc(Cl)c([N+](=O)[O-])c1	RAM network inh 11
Cc1cc(N2CCOCC2)nc2ccccc12	none (no result: Yeast lifespan up)
Cn1c(N)c(C(=O)c2ccc(F)cc2F)c(=O)n(C)c1=O	Yeast lifespan up 40
COc1cc(/C=C2\C(=O)ON=C2c2ccccc2)cc(OC)c1OC	Yeast growth inh 48
CC(C)n1nc(C(=O)Oc2cc(Cl)ccc2Cl)c2ccccc2c1=O	none
CCc1ccc(NC(=O)c2c(Cl)nc(C)c(Cl)c2C)cc1	none
O=C(CSc1nc2ccccc2o1)c1cc2ccccc2oc1=O	Yeast lifespan up 38
Cc1ccc(NC(=O)Nc2ccccc2C(=O)NCc2ccccc2)cc1	none
Cc1c(-c2ccccc2)n[nH]c1C(=O)NN	TNAP inh no acc 82 (no result: Yeast growth inh, Yeast lifespan up)
Cc1ccc(S(=O)(=O)N2CCC(C(=O)NCCc3ccc(S(N)(=O)=O)cc3)CC2)cc1	RAM network inh 8.9
Cc1cc2cc(C)c3nnc(SCC(=O)N4CCc5ccccc54)n3c2cc1C	none
CCCCCCCCC(=O)NNC(=O)c1c(O)c2ccccc2n(CCC)c1=O	RAM network inh 8.8 (no result: Yeast growth inh, Yeast lifespan up)
O=C(NNC1=Nc2cccc3cccc1c23)c1ccccc1Br	Yeast lifespan up 38
N#Cc1c(C(F)(F)F)cc(-c2ccc(F)cc2)nc1SCC(=O)O	none (no result: Yeast growth inh, Yeast lifespan up)
CCc1nc2ccccc2c(=O)n1NC(=O)c1c(O)c2cccc3c2n(c1=O)CCC3	Yeast growth inh 83.4
C#CCOCCOCCOCCNc1nc(N2CCN(C(=O)C([C@@H](C)CC)n3cc(C(N)Cc4ccc(O)cc4)nn3)CC2)nc(N2CCN(C(=O)[C@H](CCC(=O)O)n3cc(C(N)CO)nn3)CC2)n1 (stereo partly specified)	none (no result: Yeast growth inh, Yeast lifespan up)
CC(C)C(OC(=O)CN1C(=O)COc2ccccc21)C(=O)NC1CCCC1 (stereo unspecified)	Yeast lifespan up 34
NNC(=O)c1cc(O)c(O)c(O)c1	TNAP inh no acc 58 (no result: Yeast growth inh, Yeast lifespan up)
CSc1nc(C)c(Oc2ccccc2)c(=O)n1C	none
CCCn1nnnc1NC(=O)c1ccc(C)cc1Cl	none
C/C=C/Cn1c(N2CCCCCC2)nc2c1c(=O)[nH]c(=O)n2C	Yeast lifespan up 137
c1ccc(CSc2nnnn2-c2ccccc2)cc1	none
CC1=CN2CC(O)CN=C2C=C1 (stereo unspecified)	none
C=C(C)CN(CC)C(=O)CCc1nnc(CCc2c[nH]c3ccccc23)o1	none (no result: Yeast growth inh, Yeast lifespan up)
Cc1cc(C)c(S(=O)(=O)c2ccccc2)c(OC(=O)c2c(Cl)cccc2Cl)n1	none
Clc1cccc(Cl)c1CO/N=C/c1c(-c2ccccc2)nc2n1CCS2	none
Cc1cc(N2CCOCC2)ccc1/C=C1\SC(=O)N(C(C)C)C1=O	RAM network inh 11
COc1ccccc1C(=O)Oc1ccc2c(c1)O/C(=C\c1ccncc1)C2=O	Yeast lifespan up 47
O=C(NCCc1ccccn1)C(F)(F)C(F)(F)C(F)(F)C(F)(F)C(F)(F)C(F)(F)C(F)(F)C(F)F	Yeast lifespan up 33
Nc1ccccc1NC1CCCCC1	none (no result: Yeast growth inh, Yeast lifespan up)
COCCCN1C(=O)C(=O)/C(=C(/O)c2ccccc2)C1c1ccc2c(c1)OCO2 (stereo unspecified)	RAM network inh 9.7
CC(C)(C)OC(=O)[C@H]1[C@H](c2ccc([N+](=O)[O-])cc2)C2(C(=O)c3ccccc3C2=O)C2c3ccccc3C=NN21 (stereo partly specified)	Yeast lifespan up 43
Oc1ccc2oc3c(c2c1/C=N/n1cnnc1)CCCC3	none
CCn1c(SCC(N)=O)nnc1-c1ccco1	none
O=C(COc1ccccc1-c1ccccc1)N/N=C/c1ccncc1	none (no result: Yeast growth inh, Yeast lifespan up)
CC12CN3CC(C)(CN(C1)C3c1ccc(Br)cc1O)C2 (stereo unspecified)	Yeast lifespan up 33
O=C(NC1CCCCC1)Sc1ccc(Cl)cc1	Yeast growth inh 52.1
Cc1csc(CCc2nc(C)cs2)n1	none
CCc1cc2c(=O)c(Oc3ccccc3)c(C)oc2cc1O	Yeast lifespan up 69
Cc1ccc(C(=O)/C=C/c2c[nH]c3ccccc23)cc1	none
Cc1ccc(C)c2[nH]c(=O)c(CN(CC3CCCO3)C(=O)NC3CCCCC3)cc12 (stereo unspecified)	none
Cc1cc(S(=O)(=O)N2CCN(c3c(C)cccc3C)CC2)ccc1F	RAM network inh 10
COc1cc(C(=O)NC2CCCCC2)ccc1OCc1ccc(Cl)cc1Cl	none
C=CS(=O)(=O)c1ccc(Oc2ccc(S(=O)(=O)C=C)cc2)cc1	Yeast lifespan up 61
CCOC(=O)C1=NN(C(=O)COc2ccccc2)C(O)(c2ccc(Br)cc2)C1 (stereo unspecified)	TNAP inh no acc 51 (no result: Yeast growth inh, Yeast lifespan up)
O=C(c1cncc(Br)c1)N1CCc2ccccc2C1	Yeast lifespan up 43
Cc1ccc(N(CC(=O)NC(C)(C)C)C(=O)CS(=O)CC(=O)Nc2ccc3c(c2)OCO3)cc1 (stereo unspecified)	none (no result: Yeast growth inh, Yeast lifespan up)
O=C(OCn1ncc(Cl)c(Cl)c1=O)c1ccc(F)cc1	Yeast growth inh 44.6
O=c1[nH][nH]c(-c2ccccc2O)c1C(C[N+](=O)[O-])c1ccc(Cl)cc1Cl (stereo unspecified)	TNAP inh no acc 70.3
CC1(C)N([O-])C2=C(c3ccccc3C2=O)[N+](=O)C1(C)C	Yeast lifespan up 53
Cc1ccc(C(=O)/C=C/c2cn(CN3CCN(C)CC3)c3ccccc23)cc1	Yeast growth inh 73
COc1cc(-c2nc3ccc4ccccc4c3c3c2CCC3)ccc1O	Yeast growth inh 85
CC(/C=C1\N=C(SCc2ccccc2Cl)SC1=O)=C\c1ccccc1	RAM network inh 10
[O-][N+]1=c2ccc(Nc3ccccc3)cc2=NC12CCCCC2	none

High-throughput results (PubChem)
